These results are taken from PMC3102230 (Chemistry & biology, 2011).

Each structure is given as a SMILES string. Like-named read-outs stand apart in the source and are kept apart here.

The test system of assay [1] is E. coli EF-GΔG′. Nature of the assay: Malachite green rdGTPase assay, EF-GΔG′. In kind it is biochemical.
In assay [2] the test system is E. coli EF4. Put plainly: Malachite green rdGTPase assay, EF4. In kind it is biochemical. Conditions: for effect on rdGTPase activity of EF4: E. coli 70S ribosomes, 1 μM ThS or 5 μM MiC (Figure 2C); for effect on rdGTPase activity of EF4, ribosomes lacking L7/L12: E. coli 70SΔL7/L12 ribosomes, 12 hours at 20 °C (Figure 2H).
The subject of assay [3] is E. coli IF2.
Assay [4] deals with POST complex. Put plainly: EF4-mediated back-translocation assay. The assay is classed as biochemical, E. coli. As to conditions: 5 μM Evn. Summed up:
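POST complex formed from initiation and ternary complexes plus EF-G (0.2:1 to ribosomes) and 1 mM GTP, 37 °C, 10 min, then sucrose-cushion purified. 0.1 μM POST premixed with 0.15 μM tRNAfMet was stopped-flow mixed with 3 μM EF4, 0.5 mM GDPNP and test compound at 0–5 μM (final). Proflavin excitation 460 nm, 495 nm long-pass. Traces fit to a three-step back-translocation kinetic model.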

The test system of assay [5] is E. coli lysate-based system. Put plainly: In vitro coupled transcription-translation assay. In kind it is biochemical. Conditions: read-out: IC50, in vitro transcription-translation (synthesis of GFP); E. coli in vitro coupled transcription-translation system (Figure S3). The method, boiled down: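 Coupled transcription-translation in an E. coli lysate-based system, run with or without test compound. GFP fluorescence was scanned with a blue laser module, and the images were quantified.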

The test system of assay [6] is S. faecalis TetM. Nature of the assay: Malachite green rdGTPase assay, TetM. In kind it is biochemical. Conditions: for effect on rdGTPase activity of TetM: E. coli 70S ribosomes, 1 μM ThS or 5 μM MiC (Figure 2B).
Assay [7] relates to E. coli BipA. Nature of the assay: Malachite green rdGTPase assay, BipA. Conditions: for effect on rdGTPase activity of BipA: E. coli 70S ribosomes, 1 μM ThS or 5 μM MiC (Figure 2D); for effect on rdGTPase activity of BipA, ribosomes lacking L7/L12: E. coli 70SΔL7/L12 ribosomes, 12 hours at 20 °C (Figure 2I). The assay is classed as biochemical.
Assay [8] deals with E. coli EF-G. Nature of the assay: Malachite green ribosome-dependent GTPase. In kind it is biochemical. Conditions: for effect on rdGTPase activity of EF-G, ribosomes lacking L7/L12: E. coli 70SΔL7/L12 ribosomes, 12 hours at 20 °C (Figure 2G).
Assay [9] concerns PRE complex. Nature of the assay: EF-G catalysed translocation assay. The assay is classed as biochemical. Conditions: 10 μM Evn, E. coli fMetPhe-tRNAPhe(Prf16/20). Summed up: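 Initiation complex: ribosomes (2 μM), MFK mRNA (8 μM), IF1/IF2/IF3 (3 μM each), 1 mM GTP, [35S]fMet-tRNAfMet (3 μM), 25 min, buffer A pH 7.5, 37 °C. Combined with EF-Tu ternary complex for 45 sec. PRE complex sucrose-cushion purified (20 mM Mg2+). 0.1 μM PRE ± test compound stopped-flow mixed with 5 μM EF-G, 1 mM GTP. Proflavin excitation 460 nm, 495 nm long-pass. Double-exponential fits.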

Assay [10] concerns Tet(O). Nature of the assay: rdGTPase assay, Tet. In kind it is biochemical. As to conditions: data not shown.
The subject of assay [11] is IF2-dependent 70SIC formation. Put plainly: IF2-dependent 70SIC formation light scattering assay. The assay is classed as biochemical, E. coli. Summed up:
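Stopped-flow light scattering at 436 nm excitation with a 455 nm cut-off filter. It was premixed with test compound (0–5 μM), then rapidly mixed with 0.3 μM 50S subunits. All concentrations are final after mixing.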

The mark [12] stands for this setting: E. coli 70S ribosomes, 1 μM ThS or 5 μM MiC (Figure 2F).
Where [13] appears, read: E. coli 70S ribosomes, 1 μM ThS or 5 μM MiC (Figure 2A).

As for `COC[C@H]1O[C@@H](O[C@@H]2OC[C@@H]3O[C@@]4(OC[C@@H](OC(=O)c5c(C)cc(O)cc5O)[C@@H]5OCO[C@H]54)O[C@H]3[C@H]2O)[C@@H](OC)[C@@H](O)[C@@H]1O[C@@H]1O[C@H](C)[C@H](OC)[C@H](O[C@@H]2O[C@H](C)[C@H]3O[C@]4(C[C@@H](O)[C@H](O[C@H]5C[C@@H](O[C@H]6C[C@](C)([N+](=O)[O-])[C@@H](OC)[C@H](C)O6)[C@H](OC(=O)c6c(C)c(Cl)c(O)c(Cl)c6OC)[C@@H](C)O5)[C@@H](C)O4)O[C@]3(C)[C@@H]2O)[C@H]1O` [Evn, evernimicin], the “effect on rdGTPase activity of EF-GΔG′” value in assay [1] (increasing concentrations of Evn (Figure 5C)) is recorded as “little or no effect”. Also, the IC50 in [2] (read-out: IC50, inhibition of EF4 rdGTPase, E. coli 70S ribosomes (Figure 5F)) was roughly 3 µM; in assay [3] (read-out: IC50, inhibition of IF2 rdGTPase, E. coli 70S ribosomes (Figure 5A)), roughly 7 µM; in [5], roughly 2 µM; in [7] (read-out: IC50, inhibition of BipA rdGTPase, E. coli 70S ribosomes (Figure 5E)), roughly 20 µM. Besides, in [3] (increasing concentrations of Evn (Figure 5A)), the “effect on rdGTPase activity of IF2” value is listed as “strongly inhibits”. For the same molecule, the “effect on EF4-catalyzed component of back-translocation” value in assay [4] is given as “completely abolished”. The “effect on rdGTPase activity of Tet(M)” value in [6] (increasing concentrations of Evn (Figure 5D)) is “little or no effect”. Also, the “effect on rdGTPase activity of EF-G” value in assay [8] (increasing concentrations of Evn (Figure 5B)) is “little or no effect”. For the same molecule, the “apparent rate constant of translocation, Step 2” value in assay [9] (control 1.3 ± 0.1 s^−1) turned out to be 3.5 ± 0.2 s⁻¹. In addition, the “apparent rate constant of translocation, Step 1” value in [9] (control 20.7 ± 0.6 s^−1) worked out at 28.1 ± 0.7 s⁻¹. Also, the “effect on rdGTPase of Tet(O)” value in assay [10] is “does not inhibit”. Further, the “effect on IF2-dependent light scattering (70SIC formation)” value in assay [11] (5 μM Evn) is on record as “almost all IF2-dependent light scattering was abolished”. Moreover, the Ki in assay [11] (read-out: apparent Ki for inhibition of IF2-dependent 70SIC formation, reciprocal of IF2-dependent light scattering increase at 1 sec vs. Evn concentration) came out at 1.8 ± 0.2 µM.

`C=C(NC(=O)C(=C)NC(=O)c1csc(C2=N[C@@H]3c4csc(n4)[C@H]4NC(=O)c5csc(n5)[C@H]([C@](C)(O)[C@@H](C)O)NC(=O)[C@H]5CSC(=N5)/C(=C/C)NC(=O)[C@H]([C@@H](C)O)NC(=O)c5csc(n5)[C@]3(CC2)NC(=O)[C@H](C)NC(=O)C(=C)NC(=O)[C@H](C)NC(=O)[C@H]([C@@H](C)CC)N[C@@H]2C=Cc3c([C@H](C)O)cc(nc3[C@H]2O)C(=O)O[C@@H]4C)n1)C(N)=O` [ThS, thiostrepton]: the “effect on rdGTPase activity of EF-GΔG′” value in assay [1] (setting [12]) was “inhibited”. Further, in [2], the “effect on rdGTPase activity of EF4” value was “inhibited” and the “effect on rdGTPase activity of EF4, ribosomes lacking L7/L12” value is on record as “inhibited”. Further, the “effect on rdGTPase activity of IF2” value in assay [3] (E. coli 70S ribosomes, 1 μM ThS or 5 μM MiC (Figure 2E)) is given as “inhibited”. The IC50 in assay [5] is roughly 3 µM. For the same molecule, the “effect on rdGTPase activity of TetM” value in [6] is listed as “inhibited”. Besides, in assay [7], the “effect on rdGTPase activity of BipA” value was “inhibited” and the “effect on rdGTPase activity of BipA, ribosomes lacking L7/L12” value is given as “inhibited”. Further, the “effect on rdGTPase activity of EF-G” value in assay [8] (setting [13]) is reported as “inhibited”. Also, in assay [8], the “effect on rdGTPase activity of EF-G, ribosomes lacking L7/L12” value is reported as “inhibited”.

With `C/C=C(\NC(=O)c1csc(-c2csc(-c3ccc4c(n3)-c3csc(n3)[C@H]([C@@H](C)O)NC(=O)c3csc(n3)[C@H](C(C)C)NC(=O)c3csc(n3)/C(=C/C)NC(=O)[C@H]([C@@H](C)O)NC(=O)c3csc-4n3)n2)n1)C(=O)NC[C@@H](C)O` [MiC, micrococcin], the “effect on rdGTPase activity of EF-GΔG′” value in assay [1] (setting [12]) is on record as “inhibit, rather than stimulate”. Also, in assay [2], the “effect on rdGTPase activity of EF4” value is listed as “inhibited” and the “effect on rdGTPase activity of EF4, ribosomes lacking L7/L12” value is recorded as “inhibited”. For the same molecule, the IC50 in assay [5] is roughly 3 µM. In assay [6], the “effect on rdGTPase activity of TetM” value is on record as “inhibited”. In addition, in assay [7], the “effect on rdGTPase activity of BipA” value was “inhibited” and the “effect on rdGTPase activity of BipA, ribosomes lacking L7/L12” value is recorded as “inhibited”. The “effect on rdGTPase activity of EF-G” value in assay [8] (setting [13]) is “enhanced”. The “effect on rdGTPase activity of EF-G, ribosomes lacking L7/L12” value in assay [8] is listed as “inhibited”.

One may read the IC50 as the point on the concentration scale where inhibition reaches its midpoint.
